From ChEMBL document CHEMBL4406806, “Design, Synthesis, and Characterization of Ogerin-Based Positive Allosteric Modulators for G Protein-Coupled Receptor 68 (GPR68)” (J Med Chem, 2019)
Active and inactive are the calls of the source. The calls are words filed in the database; no cut-off is given here.

Tests used:
Format in all cases: functional, cell-based
[1] = molecular target: G-protein coupled receptor 68 (Homo sapiens) (UniProt Q15743); assay: (§1) Positive allosteric modulation of human GPR68 expressed in HEK293T cells co-expressing Gs assessed as stimulation of proton-mediated cAMP production by measuring allosteric affinity cooperativity in HBSS buffer containing pH 6.8 to 8.2 HEPES/pH 8.3 to 8.6 TAPS measured after 20 to 30 mins in presence of PDE inhibitor Ro 20-1724 by luciferase-glo reporter gene assay
G-protein coupled receptor 68 (Homo sapiens), sequence (Q15743 whole entry): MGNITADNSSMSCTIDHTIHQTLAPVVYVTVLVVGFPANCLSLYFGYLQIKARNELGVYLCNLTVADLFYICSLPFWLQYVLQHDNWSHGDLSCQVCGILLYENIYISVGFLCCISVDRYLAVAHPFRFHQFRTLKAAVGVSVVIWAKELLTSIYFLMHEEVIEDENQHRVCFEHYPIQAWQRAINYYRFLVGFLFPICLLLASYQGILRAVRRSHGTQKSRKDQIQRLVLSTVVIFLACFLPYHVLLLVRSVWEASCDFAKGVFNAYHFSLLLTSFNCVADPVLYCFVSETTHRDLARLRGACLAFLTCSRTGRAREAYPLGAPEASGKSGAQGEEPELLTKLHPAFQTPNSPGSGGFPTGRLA
Summary of the method: (§2)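 Transient co-transfection of HEK293T with receptor and GloSensor plasmids using PEI, overnight, then replated in DMEM + 1% dFBS for 6–24 h. Luciferin 3.5 mM loaded for 1 h at 37 °C in HBSS/20 mM TAPS, pH 8.40. Proton series: Ca/Mg-free HBSS with MES (pH 5.60–6.70), HEPES (6.80–8.20) or TAPS (8.30–8.60), plus 10 μM Ro 20-1724. BSA 1 mg/mL added where solubility required. Luminescence read at 20–30 min. At least six 16-point proton curves across modulator concentrations, quadruplicate, ≥3 independent assays.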

[2] = molecular target: G-protein coupled receptor 68 (Homo sapiens) (UniProt Q15743); assay: as §1, with “index” for “affinity cooperativity”; summary of the method: as §2
[3] = molecular target: G-protein coupled receptor 68 (Homo sapiens) (UniProt Q15743); assay: as §1, with “efficacy” for “allosteric affinity”; summary of the method: as §2
[4] = molecular target: G-protein coupled receptor 68 (Homo sapiens) (UniProt Q15743); assay: Positive allosteric modulation of human GPR68 expressed in HEK293T cells co-expressing Gs assessed as stimulation of proton-mediated cAMP production by measuring allosteric binding affinity in HBSS buffer containing pH 6.8 to 8.2 HEPES/pH 8.3 to 8.6 TAPS measured after 20 to 30 mins in presence of PDE inhibitor Ro 20-1724 by luciferase-glo reporter gene assay; summary of the method: as §2

Row | Compound | log(activity) [1] | Activity index [2] | log(activity) [3] | Activity_index [2] | pKb [4]
1 | COc1ccccc1CNc1nc(N)nc(-c2c(F)cccc2CO)n1 | 1.12 | 5.11 | -0.12 | – | –
2 | Cc1ccccc1-c1nc(N)nc(NCc2ccccc2)n1 | inactive | – | inactive | inactive | inactive
3 | Nc1nc(NCc2ccccc2F)nc(-c2c(F)cccc2CO)n1 | 1.09 | 5.4 | 0.09 | – | –
4 | Nc1nc(NCc2ccc(F)cc2)nc(-c2c(F)cccc2CO)n1 | 1.01 | 5.55 | 0.09 | – | –
5 | NCc1ccccc1-c1nc(N)nc(NCc2ccccc2)n1 | 0.86 | 5.01 | 0.3 | – | –
6 | Nc1nc(NCCc2ccccc2)nc(-c2c(F)cccc2CO)n1 | 1.06 | 6.13 | 0.03 | – | –
7 | Nc1nc(NCCCc2ccc(Oc3ccccc3)cc2)nc(-c2c(F)cccc2CO)n1 | 1.15 | 6.1 | 0.01 | – | –
8 | CNCc1ccccc1-c1nc(N)nc(NCc2ccccc2)n1 | inactive | – | inactive | inactive | inactive
9 | Nc1nc(NCCCc2ccccc2)nc(-c2ccccc2CO)n1 | 0.81 | 6.11 | 0.08 | – | –
10 | CC(=O)c1ccccc1-c1nc(N)nc(NCc2ccccc2)n1 | inactive | – | inactive | inactive | inactive
11 | Nc1nc(NCCCCc2ccccc2)nc(-c2c(F)cccc2CO)n1 | 1.24 | 5.34 | 0.06 | – | –
12 | Nc1nc(NCc2ccccc2C(F)(F)F)nc(-c2ccccc2CO)n1 | 0.6 | 5.96 | 0.31 | – | –
13 | Nc1nc(Nc2ccccc2)nc(-c2ccccc2CO)n1 | 0.72 | 5.04 | 0.4 | – | –
14 | Nc1nc(NCCc2ccc(Oc3ccccc3)cc2)nc(-c2c(F)cccc2CO)n1 | 1.14 | 6.14 | -0.06 | – | –
15 | Cc1cccc(CNc2nc(N)nc(-c3c(F)cccc3CO)n2)c1 | 0.84 | 5.42 | 0.14 | – | –
16 | Nc1nc(NCCCCc2ccccc2)nc(-c2cc(Cl)ccc2CO)n1 | 1.09 | 6.14 | 0.06 | – | –
17 | Nc1nc(NCc2ccccc2)nc(-c2ccccc2)n1 | inactive | – | inactive | inactive | inactive
18 | Nc1cc(-c2ccccc2CO)nc(NCc2ccccc2)n1 | inactive | – | inactive | inactive | inactive
19 | Nc1nc(NCCCc2ccccc2)nc(-c2c(F)cccc2CO)n1 | 1.19 | 5.67 | 0.02 | – | –
20 | CNc1nc(NCc2ccccc2)nc(-c2ccccc2CO)n1 | 0.48 | 5.36 | 0.37 | – | –
21 | Nc1nc(NCCc2ccc(Oc3ccccc3)cc2)nc(-c2cc(Cl)ccc2CO)n1 | 1.39 | 5.87 | -0.04 | – | –
22 | CCNc1nc(NCc2ccccc2)nc(-c2ccccc2CO)n1 | 0.47 | 5.34 | 0.25 | – | –
23 | Nc1nc(NCCc2ccccc2)nc(-c2ccccc2CO)n1 | 0.88 | 5.62 | 0.24 | – | –
24 | Nc1nc(NCCCCc2ccc(Oc3ccccc3)cc2)nc(-c2ccccc2CO)n1 | 1.03 | 5.94 | 0.09 | – | –

Second part, the compound after the results:

Row | log(activity) [1] | Activity index [2] | log(activity) [3] | Activity_index [2] | pKb [4] | Compound
25 | 0.87 | 5.34 | 0.1 | – | – | CCOc1ccc(-c2nc(N)nc(NCc3ccccc3)n2)c(CO)c1
26 | 0.64 | 5.46 | 0.24 | – | – | Nc1nc(NCc2ccccc2)nc(-c2ccc(F)cc2CO)n1
27 | 1.25 | 5.56 | -0.12 | – | – | Nc1nc(NCc2ccccc2)nc(-c2c(Cl)cccc2CO)n1
28 | 1.2 | 5.78 | 0.09 | – | – | Nc1nc(NCc2ccccc2)nc(-c2cc(Cl)ccc2CO)n1
29 | 0.9 | 5.6 | 0.32 | – | – | Cc1ccc(CNc2nc(N)nc(-c3ccccc3CO)n2)cc1
30 | 0.98 | 5.56 | 0.31 | – | – | Nc1nc(NCc2ccccc2F)nc(-c2ccccc2CO)n1
31 | 0.89 | 5.22 | 0.23 | – | – | COc1cccc(CNc2nc(N)nc(-c3ccccc3CO)n2)c1
32 | 0.78 | 4.61 | 0.49 | – | – | COc1ccc(CNc2nc(N)nc(-c3ccccc3CO)n2)cc1
33 | 0.92 | 5.57 | 0.25 | – | – | Cc1cccc(CNc2nc(N)nc(-c3ccccc3CO)n2)c1
34 | 0.4 | 4.86 | 0.3 | – | – | COc1cccc(-c2nc(N)nc(NCc3ccccc3)n2)c1CO
35 | 0.54 | 5.57 | 0.33 | – | – | Cc1ccccc1CNc1nc(N)nc(-c2ccccc2CO)n1
36 | 0.81 | 5.57 | -0.01 | – | – | CCOc1ccc(CNc2nc(N)nc(-c3ccccc3CO)n2)cc1
37 | 0.56 | 5.74 | 0.27 | – | – | CC(C)Oc1ccc(-c2nc(N)nc(NCc3ccccc3)n2)c(CO)c1
38 | 1.09 | 5.42 | 0.36 | – | – | Nc1nc(NCc2ccc(F)cc2)nc(-c2ccccc2CO)n1
39 | 0.53 | 5.69 | 0.17 | – | – | CC(C)Oc1ccc(CNc2nc(N)nc(-c3ccccc3CO)n2)cc1
40 | 0.64 | 6.07 | 0.32 | – | – | Nc1nc(NCc2cccc(C(F)(F)F)c2)nc(-c2ccccc2CO)n1
41 | 0.98 | 5.03 | 0.06 | – | – | COc1ccccc1CNc1nc(N)nc(-c2ccccc2CO)n1

Row | log(activity) [1] | Activity index [2] | log(activity) [3] | Activity_index [2] | pKb [4] | Compound
42 | 0.64 | 5.94 | 0.23 | – | – | Nc1nc(NCc2ccccc2Cl)nc(-c2ccccc2CO)n1
43 | 0.91 | 5.69 | 0.2 | – | – | Nc1nc(NCc2ccccc2)nc(-c2cc(F)ccc2CO)n1
44 | 1.05 | 5.78 | 0.03 | – | – | Nc1nc(NCc2ccc(Oc3ccccc3)cc2)nc(-c2cc(Cl)ccc2CO)n1
45 | 0.95 | 6.14 | 0 | – | – | Nc1nc(NCc2ccc(Oc3ccccc3)cc2)nc(-c2ccccc2CO)n1
46 | 1.01 | 5.87 | 0.11 | – | – | Nc1nc(NCc2ccccc2)nc(-c2ccc(Cl)cc2CO)n1
47 | 1.19 | 5.84 | -0.01 | – | – | Nc1nc(NCCCc2ccc(Oc3ccccc3)cc2)nc(-c2ccccc2CO)n1
48 | 0.7 | 5.55 | 0.33 | – | – | Nc1nc(NCc2cccc(F)c2)nc(-c2ccccc2CO)n1
49 | inactive | – | – | inactive | inactive | COc1cccc(CO)c1-c1nc(N)nc(NCc2ccccc2)n1
50 | 0.67 | 5.77 | 0.04 | – | – | Nc1nc(NCc2ccc(OC3CC3)cc2)nc(-c2ccccc2CO)n1
51 | 0.78 | 6.1 | 0.3 | – | – | Nc1nc(NCc2ccc(C(F)(F)F)cc2)nc(-c2ccccc2CO)n1
52 | 0.83 | 5.9 | 0.03 | – | – | Nc1nc(NCCc2ccc(Oc3ccccc3)cc2)nc(-c2ccccc2CO)n1
53 | 1.15 | 5.19 | 0.35 | – | – | Nc1nc(NCc2ccccc2)nc(-c2c(F)cccc2CO)n1
54 | 0.61 | 4.77 | 0.18 | – | – | COc1ccc(CO)c(-c2nc(N)nc(NCc3ccccc3)n2)c1
55 | 0.46 | 4.97 | 0.14 | – | – | COc1ccc(-c2nc(N)nc(NCc3ccccc3)n2)c(CO)c1
56 | inactive | – | inactive | inactive | inactive | CC(O)c1ccccc1-c1nc(N)nc(NCc2ccccc2)n1 (stereo not given)
57 | 0.59 | 4.86 | 0.27 | – | – | Nc1nc(NCc2ccccc2)nc(-c2cccc(F)c2CO)n1
58 | 0.48 | 5.9 | 0.46 | – | – | Nc1nc(NCc2cccc(Cl)c2)nc(-c2ccccc2CO)n1
